Source: ChEMBL document CHEMBL4020840, “Synthesis and Biological Evaluation of Selenium-Containing 4-Anilinoquinazoline Derivatives as Novel Antimitotic Agents” (J Med Chem, 2018)
Calls of active or inactive are those of the source. No cut-off for these calls is given here.

Key:
Sus scrofa = organism: Sus scrofa; assay: Inhibition of porcine brain tubulin polymerization measured every 60 secs for 90 mins by DAPI staining based fluorescence assay
Summary of the method: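 Purified tubulin was tested in a kit assay. Final buffer: 80 mM PIPES sesquisodium (pH 6.9), 2.0 mM MgCl₂, 0.5 mM EGTA, 1 mM GTP, 10.2% glycerol. Compound (0.1–10 μM) was prewarmed at 37 °C for 1 min before tubulin was added. DAPI reporter fluorescence (ex 340 / em 410 nm) was read every 60 s for 90 min. Area under the curve gave percent inhibition versus control and the IC50.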

A549 [1] = assay: Cell cycle arrest in human A549 cells assessed as accumulation at G2/M phase up to 24 hrs by propidium iodide staining based flow cytometry; type: functional
Summary of the method: (§1)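 A549 seeded in six-well plates at 3 × 10⁵ cells/well and treated for 12 or 24 h; vehicle 0.01% DMSO. Cells fixed overnight in ice-cold 70% ethanol, treated with RNase A at 37 °C for 30 min, then stained with PI at 4 °C for 30 min. About 10 000 events acquired by flow cytometry at 488 nm; three experiments.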

A549 [2] = assay: Cell cycle arrest in human A549 cells assessed as decrease in G1 phase at 4 nM up to 24 hrs by propidium iodide staining based flow cytometry; type: functional; summary of the method: as §1
A549 [3] = assay: Cell cycle arrest in human A549 cells assessed as decrease in S phase at 4 nM up to 24 hrs by propidium iodide staining based flow cytometry; type: functional; summary of the method: as §1
A549 [4] = assay: Induction of apoptosis in human A549 cells assessed as upregulation of Bax level at 2 to 4 nM after 24 to 48 hrs by Western blot method; type: functional, cell-based
Summary of the method: (§2)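 A549 seeded in 60 mm dishes at 5 × 10⁵ cells and treated for 24 or 48 h. Lysed in RIPA buffer on ice for 30 min and spun at 12 500g. Protein measured by BCA; 40 μg run on 8−12% SDS−PAGE and moved to nitrocellulose. Blocked in 5% milk, primary antibodies at 4 °C overnight, HRP secondary 2 h, ECL detection.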

A549 [5] = assay: Induction of apoptosis in human A549 cells assessed as upregulation of Bad level at 2 to 4 nM after 24 to 48 hrs by Western blot method; type: functional, cell-based; summary of the method: as §2
A549 [6] = assay: Induction of apoptosis in human A549 cells assessed as downregulation of Bcl2 level at 2 to 4 nM after 24 to 48 hrs by Western blot method; type: functional, cell-based; summary of the method: as §2
A549 [7] = assay: Antimigratory activity against human A549 cells assessed as suppression of wound healing at 4 nM after 24 hrs by phase contrast microscopic method; type: functional, cell-based
Summary of the method: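 Scratch wound assay: A549 plated at 5 × 10⁴ cells/dish and grown 24 h before scraping with a 10 μL tip. Medium then swapped to serum-free DMEM containing compound (4 nM) for 24 h. After a PBS wash, wound images taken at 0 and 24 h; at least three independent experiments.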

MCF7 = assay: Induction of morphological changes in human MCF7 cells at 2 to 8 nM after 48 hrs by confocal microscopic method; type: functional, cell-based
Summary of the method: (§3)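 Human cancer cells were treated at the indicated concentrations, or 0.01% DMSO vehicle, for 48 h. Cells were then fixed and their morphology was examined by microscopy with a 20× objective.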

HeLa [8] = assay: Induction of morphological changes in human HeLa cells at 2 to 8 nM after 48 hrs by confocal microscopic method; type: functional, cell-based; summary of the method: as §3
MGC-803 = assay: Induction of morphological changes in human MGC803 cells at 2 to 8 nM after 48 hrs by confocal microscopic method; type: functional, cell-based; summary of the method: as §3
A549 [9] = assay: Induction of ROS generation in human A549 cells at 2 to 8 nM after 12 hrs by DCFH-DA staining based fluorescence microscopic method; type: functional, cell-based
Summary of the method: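 A549 plated at 3 × 10⁵ cells/well and grown 24 h, then exposed to compound (2, 4, 8 nM) for 12 h. Loaded with DCFH-DA in fresh medium at 37 °C for 30 min and washed three times with PBS. DCF fluorescence read at excitation 488 and emission 525 nm. Images taken after Hoechst 33342 nuclear staining.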

A549 [10] = assay: Disruption of microtubule network in human A549 cells at 2 nM after 12 hrs by Hoechst 33342 staining based laser scanning confocal microscopic method; type: cell-based
Summary of the method: (§4)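 A549 and HeLa cells at 3 × 10⁵ per confocal dish, grown 24 h, then exposed to compound (2, 4 or 8 nM) or 0.01% DMSO for 12 h. Fixed in 4% paraformaldehyde at 37 °C for 15 min, permeabilised with 0.5% Triton X-100, blocked with 10% goat serum. Stained with mouse anti-tubulin at 4 °C overnight, then Alexa-Fluor 488 secondary; Hoechst 33342 nuclear stain; confocal imaging.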

A549 [11] = assay: Disruption of microtubule network in human A549 cells at 4 to 8 nM after 12 hrs by Hoechst 33342 staining based laser scanning confocal microscopic method; type: cell-based; summary of the method: as §4
HeLa [12] = assay: Disruption of microtubule network in human HeLa cells at 2 nM after 12 hrs by Hoechst 33342 staining based laser scanning confocal microscopic method; type: cell-based; summary of the method: as §4
HeLa [13] = assay: Disruption of microtubule network in human HeLa cells at 4 to 8 nM after 12 hrs by Hoechst 33342 staining based laser scanning confocal microscopic method; type: cell-based; summary of the method: as §4
A549 [14] = assay: Induction of mitochondrial membrane disruption in human A549 cells at 2 to 8 nM after 48 hrs by JC1/Hoechst 33342 staining based flow cytometry; type: functional, cell-based

Compound | inhibition (Sus scrofa) | Activity (A549 [1]) | Activity (A549 [2]) | Activity (A549 [3]) | Activity (A549 [4]) | Activity (A549 [5]) | Activity (A549 [6]) | Activity (A549 [7]) | Activity (MCF7) | Activity (HeLa [8]) | Activity (MGC-803) | Activity (A549 [9]) | Activity (A549 [10]) | Activity (A549 [11]) | Activity (HeLa [12]) | Activity (HeLa [13]) | Activity (A549 [14])
Cc1nc(N(C)c2ccc([Se]C#N)cc2)c2ccccc2n1 | Dose-dependent effect | Dose-dependent effect | Active | Active | Active | Active | Active | Active | – | – | – | – | – | – | – | – | –
C[Se]c1ccc(N(C)c2nc(C)nc3ccccc23)cc1 | Dose-dependent effect | Dose-dependent effect | – | – | Active | Active | Active | Active | Active | Active | Active | Active | inactive | Active | inactive | Active | Active
